From ChEMBL document CHEMBL4765319, “Identification of a new series of flavopiridol-like structures as kinase inhibitors with high cytotoxic potency” (Eur J Med Chem, 2020)
Active and inactive are the calls of the source. The rule behind the calls is not given here.

Assays:
[1] = system: MIA PaCa-2; experiment: Potency index, ratio of flavopiridol IC50 to test compound IC50 for human MIA PaCa-2 cells assessed as reduction in cell viability incubated for 72 hrs by CellTiter-Blue resazurin fluorescence assay
[2] = system: K562; experiment: Cell cycle arrest in human K562 cells assessed as accumulation at G2/M phase at 25 nM after 24 hrs by propidium iodide staining-based flow cytometric analysis (reference value: 12.9 %); type: functional
[3] = system: PC-3; experiment: Antiproliferative activity against human PC-3 cells assessed as reduction in cell viability incubated for 72 hrs by CellTiter-Blue fluorescence assay; conditions: PC-3, 72 h
[4] = system: HCT-116; experiment: Cell cycle arrest in human HCT-116 cells assessed as accumulation at S phase at 200 nM after 24 hrs by propidium iodide staining-based flow cytometric analysis (reference value: 47.6 %); type: functional
[5] = system: HCT-116; experiment: Cell cycle arrest in human HCT-116 cells assessed as increase in accumulation at G2/M phase after 24 hrs by propidium iodide staining-based flow cytometric analysis; type: functional; conditions: dose 100-500 nM
[6] = system: HCT-116; experiment: Cell cycle arrest in human HCT-116 cells assessed as accumulation at S phase at 500 nM after 24 hrs by propidium iodide staining-based flow cytometric analysis (reference value: 47.6 %); type: functional
[7] = system: K562; experiment: Cell cycle arrest in human K562 cells assessed as increase in accumulation at G2/M phase after 24 hrs by propidium iodide staining-based flow cytometric analysis; type: functional; conditions: dose 25-100 nM
[8] = molecular target: T1, Glycogen synthase kinase-3 beta (Homo sapiens, UniProt P49841); experiment: Inhibition of human GSK3beta assessed as residual activity at 1 uM in presence of ATP by ADP-glo luminescent assay relative to control
Method in brief: (§1)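 Human kinases assayed by ADP-Glo luminescence with 10 μM ATP, compound at 10 or 1 μM. Activity is expressed as % of maximal activity relative to a DMSO control, mean n = 2.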

[9] = molecular target: Cyclin-dependent kinase 5/CDK5 activator 1 (Homo sapiens, UniProt Q00535); experiment: Inhibition of human CDK5/p25 in presence of ATP by ADP-glo luminescent assay; type: protein-complex assay
Method in brief: (§2)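 Human kinases tested over roughly 0.0003–10 μM by ADP-Glo luminescence with 10 μM ATP, in duplicate. IC50 is taken from dose-response curves.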

[10] = system: K562; experiment: Cell cycle arrest in human K562 cells assessed as increase in accumulation at G0/G1 phase after 24 hrs by propidium iodide staining-based flow cytometric analysis; type: functional; conditions: dose 25-100 nM
[11] = molecular target: T1, Glycogen synthase kinase-3 beta; experiment: Inhibition of human GSK3beta assessed as residual activity at 10 uM in presence of ATP by ADP-glo luminescent assay relative to control
Method in brief: as §1

[12] = molecular target: CDK9/cyclin T1 (Homo sapiens) (UniProt O60563+P50750); experiment: Inhibition of human CDK9/cyclin T assessed as residual activity at 10 uM in presence of ATP by ADP-glo luminescent assay relative to control; type: protein-complex assay
Method in brief: as §1

[13] = system: HCT-116; experiment: Cell cycle arrest in human HCT-116 cells assessed as accumulation at G2/M phase at 500 nM after 24 hrs by propidium iodide staining-based flow cytometric analysis (reference value: 31.5 %); type: functional
[14] = molecular target: T1, Glycogen synthase kinase-3 beta; experiment: ATP competitive inhibition of human GSK3beta at 500 nM in presence of ATP by ADP-glo luminescent assay
Method in brief: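 HsGSK3β activity by ADP-Glo luminescence with 500 nM inhibitor, or without it, across ATP 3.125 to 100 μM. Residual activity is given as % of a DMSO control, mean (n = 3) ± SD.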

[15] = system: HCT-116; experiment: Antiproliferative activity against human HCT-116 cells assessed as reduction in cell viability incubated for 72 hrs by CellTiter-Blue fluorescence assay; conditions: HCT-116, 72 h
[16] = system: K562; experiment: Cell cycle arrest in human K562 cells assessed as accumulation at S phase at 50 nM after 24 hrs by propidium iodide staining-based flow cytometric analysis (reference value: […]); type: functional
[17] = system: SK-BR-3; experiment: Antiproliferative activity against human SK-BR-3 cells assessed as reduction in cell viability incubated for 72 hrs by CellTiter-Blue fluorescence assay; conditions: SK-BR-3, 72 h
[18] = system: Leishmania major; experiment: Inhibition of Leishmania major CK1 assessed as residual activity at 10 uM in presence of ATP by ADP-glo luminescent assay relative to control
[19] = system: K562; experiment: Cell cycle arrest in human K562 cells assessed as accumulation at G2/M phase at 100 nM after 24 hrs by propidium iodide staining-based flow cytometric analysis (reference value: 12.9 %); type: functional
[20] = molecular target: Cyclin-dependent kinase 5/CDK5 activator 1 (Homo sapiens) (UniProt Q00535+Q15078); experiment: Inhibition of human CDK5/p25 assessed as residual activity at 1 uM in presence of ATP by ADP-glo luminescent assay relative to control; type: protein-complex assay
Method in brief: as §1

[21] = system: K562; experiment: Cell cycle arrest in human K562 cells assessed as accumulation at S phase at 100 nM after 24 hrs by propidium iodide staining-based flow cytometric analysis (reference value: […]); type: functional
[22] = molecular target: CDK2/Cyclin A2 (Homo sapiens) (UniProt P24941+P20248); experiment: Inhibition of human CDK2/cyclin A assessed as residual activity at 1 uM in presence of ATP by ADP-glo luminescent assay relative to control; type: protein-complex assay
Method in brief: as §1

[23] = molecular target: CDK9/cyclin T1 (Homo sapiens, UniProt P50750); experiment: Inhibition of human CDK9/cyclin T in presence of ATP by ADP-glo luminescent assay; type: protein-complex assay
Method in brief: as §2

[24] = molecular target: CDK2/Cyclin A2 (Homo sapiens, UniProt P24941); experiment: Inhibition of human CDK2/cyclin A in presence of ATP by ADP-glo luminescent assay; type: protein-complex assay
Method in brief: as §2

[25] = system: K562; experiment: Cell cycle arrest in human K562 cells assessed as accumulation at G0/G1 phase at 100 nM after 24 hrs by propidium iodide staining-based flow cytometric analysis (reference value: 21.4 %); type: functional

T1 sequence (P49841 whole entry, looked up): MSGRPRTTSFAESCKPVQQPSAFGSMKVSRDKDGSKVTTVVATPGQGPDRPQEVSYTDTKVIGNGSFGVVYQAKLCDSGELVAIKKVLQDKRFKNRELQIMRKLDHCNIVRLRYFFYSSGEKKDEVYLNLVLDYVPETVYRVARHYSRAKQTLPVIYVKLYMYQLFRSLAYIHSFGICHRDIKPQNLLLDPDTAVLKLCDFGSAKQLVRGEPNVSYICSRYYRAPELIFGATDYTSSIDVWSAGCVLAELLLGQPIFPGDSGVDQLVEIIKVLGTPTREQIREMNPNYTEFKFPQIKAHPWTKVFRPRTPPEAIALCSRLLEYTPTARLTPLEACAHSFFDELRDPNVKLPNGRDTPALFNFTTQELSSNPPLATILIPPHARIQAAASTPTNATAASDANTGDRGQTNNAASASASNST
Sequence of CDK9/cyclin T1 (O60563 whole entry): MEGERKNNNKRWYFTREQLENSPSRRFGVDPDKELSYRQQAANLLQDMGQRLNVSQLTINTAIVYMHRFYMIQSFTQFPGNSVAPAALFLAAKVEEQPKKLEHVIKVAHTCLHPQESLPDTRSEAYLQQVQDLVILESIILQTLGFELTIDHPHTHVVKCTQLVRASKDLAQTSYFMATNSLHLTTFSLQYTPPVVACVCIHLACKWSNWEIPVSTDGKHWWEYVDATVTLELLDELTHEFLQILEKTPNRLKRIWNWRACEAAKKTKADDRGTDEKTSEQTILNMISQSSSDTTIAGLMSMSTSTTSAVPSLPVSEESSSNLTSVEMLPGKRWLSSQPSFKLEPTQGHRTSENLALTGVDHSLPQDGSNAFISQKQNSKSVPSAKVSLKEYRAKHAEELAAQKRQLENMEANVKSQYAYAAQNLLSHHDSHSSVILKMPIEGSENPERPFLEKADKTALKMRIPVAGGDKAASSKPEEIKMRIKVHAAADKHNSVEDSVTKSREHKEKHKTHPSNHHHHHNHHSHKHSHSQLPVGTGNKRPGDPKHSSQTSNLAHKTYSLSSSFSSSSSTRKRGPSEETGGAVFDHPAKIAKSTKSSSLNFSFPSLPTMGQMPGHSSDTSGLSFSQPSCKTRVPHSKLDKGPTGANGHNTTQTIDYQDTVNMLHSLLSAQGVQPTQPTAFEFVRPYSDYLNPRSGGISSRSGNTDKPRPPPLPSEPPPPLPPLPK
Sequence of CDK9/cyclin T1 (P50750 whole entry): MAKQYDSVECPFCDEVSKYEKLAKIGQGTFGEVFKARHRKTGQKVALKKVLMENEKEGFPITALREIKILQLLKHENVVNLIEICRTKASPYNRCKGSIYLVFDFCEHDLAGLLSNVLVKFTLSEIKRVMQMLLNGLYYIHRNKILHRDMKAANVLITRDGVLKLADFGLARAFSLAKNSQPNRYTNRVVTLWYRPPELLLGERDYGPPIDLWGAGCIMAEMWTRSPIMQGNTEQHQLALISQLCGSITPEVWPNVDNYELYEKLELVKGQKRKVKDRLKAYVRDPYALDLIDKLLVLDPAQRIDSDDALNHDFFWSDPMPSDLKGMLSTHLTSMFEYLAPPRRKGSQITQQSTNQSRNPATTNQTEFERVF
Sequence of Cyclin-dependent kinase 5/CDK5 activator 1 (Q00535 whole entry): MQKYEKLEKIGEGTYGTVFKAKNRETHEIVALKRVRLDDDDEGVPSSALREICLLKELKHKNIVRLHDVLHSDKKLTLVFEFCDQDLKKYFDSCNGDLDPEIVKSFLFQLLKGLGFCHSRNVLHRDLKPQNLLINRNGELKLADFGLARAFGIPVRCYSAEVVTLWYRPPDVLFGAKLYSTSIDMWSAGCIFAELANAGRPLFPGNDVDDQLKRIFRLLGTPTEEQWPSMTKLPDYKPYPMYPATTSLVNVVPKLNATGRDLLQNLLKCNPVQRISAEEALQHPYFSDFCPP
Sequence of Cyclin-dependent kinase 5/CDK5 activator 1 (Q15078 whole entry, further chain): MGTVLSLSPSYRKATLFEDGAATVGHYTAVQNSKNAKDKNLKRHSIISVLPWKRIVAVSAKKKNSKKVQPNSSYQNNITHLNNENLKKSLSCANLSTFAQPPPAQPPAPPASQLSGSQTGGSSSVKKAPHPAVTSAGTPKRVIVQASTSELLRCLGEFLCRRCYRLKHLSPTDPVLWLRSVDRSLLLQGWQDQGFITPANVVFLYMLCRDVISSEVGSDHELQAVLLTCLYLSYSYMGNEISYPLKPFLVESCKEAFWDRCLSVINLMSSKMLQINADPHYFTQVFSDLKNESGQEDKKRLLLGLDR
Sequence of Cyclin-dependent kinase 5/CDK5 activator 1 (Homo sapiens) (Q00535 whole entry): as the sequence (Q00535 whole entry) above
Sequence of Cyclin-dependent kinase 5/CDK5 activator 1 (Homo sapiens) (Q15078 99-307 partner limits assumed): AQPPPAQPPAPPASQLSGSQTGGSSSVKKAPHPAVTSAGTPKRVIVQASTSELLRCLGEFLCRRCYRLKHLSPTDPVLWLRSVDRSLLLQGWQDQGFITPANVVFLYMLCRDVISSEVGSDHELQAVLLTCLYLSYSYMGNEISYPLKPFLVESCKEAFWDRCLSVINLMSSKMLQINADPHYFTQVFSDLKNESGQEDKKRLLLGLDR

In the case of `CN1CC=C(c2c(O)cc(O)c3c(=O)cc(-c4ccc(Sc5nc6ccccc6n5C)cc4Cl)oc23)CC1`, the “Ratio IC50” value [1] is reported as “<=6”, the Activity [2] is reported as 10.7% and the IC50 [3] is reported as 85 nM. The Activity [4] was 43.1%, the Activity [5] was “Dose-dependent effect” and the Activity [6] was 25.1%. For the same molecule, the Activity [7] was “Dose-dependent effect”, the Activity [8] was 12% and the IC50 [9] was 1090 nM. The Activity [10] was “Dose-dependent effect”, the Activity [11] was 2% and the Activity [12] was -2%. The Activity [13] was 40%, the inhibition [14] was “Active” and the IC50 [15] was 81 nM. For the same molecule, the Activity [16] was 49.4%, the IC50 [17] was 53.7 nM and the Activity [18] was 38%. For the same molecule, the Activity [19] was 28.7%, the Activity [20] was 68% and the Activity [21] was 21%. For the same molecule, the Activity [22] was 87%, the IC50 [23] was 64 nM and the IC50 [24] was 1730 nM. The Activity [25] was 50.3%.
